Screening data from PubChem.
ANO1 activ = activators or potentiators of mouse TMEM16A chloride channel; hit rate 0.3% among 340,000; Q8BHY3; HEK293 TMEM16A/YFP-H148Q/I152L, iodide quench fluorescence; stronger effect = lower value; B-score at 10 µM;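 active = fluorescence-ratio B-score plate-corrected deviation score at least 3 library SD below zero, with starting fluorescence score within 5 deviations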;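 note: channel opened by trigger with iodide after compound preincubation; score built on the fluorescence ratio of max minus min over baseline; more negative score means more quench and so TMEM16A activation or potentiation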
HTR2A ag = agonists of mouse serotonin 5-HT2A receptor (HTR2A) | CHO-K1 mHTR2A beta-arrestin complementation, luminescence; percent of 30 µM serotonin response | activation, % at 7.6 µM | P35363 | hit rate 0.66% among 360,000 | AID 624169;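 active = activation above a run cutoff, the mean activation of all tested compounds plus 3 SD, cut at about 14% in these data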;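 note: 0% = plate median of compound wells and 100% = 30 µM serotonin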
Target sequence (P35363 whole entry, looked up): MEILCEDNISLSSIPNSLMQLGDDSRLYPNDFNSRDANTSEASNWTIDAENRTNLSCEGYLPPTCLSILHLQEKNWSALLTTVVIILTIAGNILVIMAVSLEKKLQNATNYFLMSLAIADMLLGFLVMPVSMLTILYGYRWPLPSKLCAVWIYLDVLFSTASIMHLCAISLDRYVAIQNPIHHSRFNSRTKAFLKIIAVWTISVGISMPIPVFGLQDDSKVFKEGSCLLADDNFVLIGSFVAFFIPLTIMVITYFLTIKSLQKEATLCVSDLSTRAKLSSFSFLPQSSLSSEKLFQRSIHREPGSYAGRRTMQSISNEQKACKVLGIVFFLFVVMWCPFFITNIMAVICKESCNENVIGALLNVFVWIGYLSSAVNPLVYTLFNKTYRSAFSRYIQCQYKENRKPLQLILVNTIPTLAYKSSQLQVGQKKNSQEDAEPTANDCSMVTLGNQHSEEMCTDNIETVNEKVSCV
MIN6 prolif-1 = MIN6 beta-cell proliferation induction; MIN6 cells proliferation, ATPlite luminescence, 48 h; cells starved in 0.2% serum; 100% = growth in 10% serum; AID 2380; proliferation, % at 10 µM; hit rate 0.29% among 330,000;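 active = compounds whose signal lies at least 3.5 SD above the mean of all wells on their plate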;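 note: 0% = DMSO-treated cells in low-serum medium and 100% = 10% serum control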
MC4R ag barr = human MC4R agonism via beta-arrestin. P32245. U2OS MC4R beta-arrestin complementation, luminescence; percent of melanotan II response, DMSO zero. activation, % at 8.9 µM. hit rate 0.98% among 360,000. AID 540308;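 active = activation above a per-plate cutoff, the mean activation of sample wells on that plate plus 3 SD, cut at about 8% in these data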
MC4R antag cAMP = human MC4R antagonism in cAMP assay | P32245 | MC4R-expressing cells, MTII-stimulated cAMP, LANCE TR-FRET | inhibition, % at 6.5 µM | hit rate 0.48% among 360,000 | AID 540295;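 active = inhibition above its plate's cutoff, the mean of tested wells on that plate plus 3 SD, cut at about 29% in these data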;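 note: 0% = Melanotan II alone and 100% = Melanotan II plus saturating MCL0020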
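material = U2OS cells stably expressing human melanocortin 4 receptor (MC4R) | also added = Melanotan II challenge | dosing = single nominal compound dose of 6.5 µM | detection = TR-FRET with Eu-cAMP and labeled anti-cAMP, 671 nm | replication = singlicate | timing = compound 30 min, challenge 1 h, detection 1 h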
TMEM16A inh = mouse TMEM16A channel inhibition, primary screen. Q8BHY3. hit rate 1.2% among 310,000. HEK293 TMEM16A/YFP iodide influx fluorescence, ionomycin. normalized B-score (activity score, 25-100; higher = stronger inhibition) at 10 µM;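 active = ratio plate-corrected score three or more library SD toward inhibition, starting fluorescence score within five deviations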;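 note: score derived from kinetic fluorescence span divided by baseline fluorescence per well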
MIN6 prolif-2 = MIN6 beta-cell replication induction, confirmed. proliferation increase, % at 50 µM. AID 463095. shares compounds with MIN6 prolif-1. MIN6 beta-cell proliferation, ATPlite luminescence, 48 h; cells kept in 0.2% serum; scaled between 0.2% and 10% serum. 920 tested, under 10 active;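 active = proliferation increase above 40% at any of the four tested concentrations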
Starred values were filed as active, the others as inactive; i = inactive; / = no result given. Hits are enriched below; roughly 3.4% of the tested compounds scored in any of these assays.

SMILES	ANO1 activ	HTR2A ag	MIN6 prolif-1	MC4R ag barr	MC4R antag cAMP	TMEM16A inh	MIN6 prolif-2
CC1(C(=O)Nc2ccc3c(c2)OCCO3)CSCC(=O)N1C1CC1 (centres undefined)	/	-4	/	/	/	/	/
CC1(C(=O)Nc2ccc(Cl)cc2)Cc2c(-c3cccc(C(F)(F)F)c3)ccnc2O1 (centres undefined)	/	-4	/	-2	-9	/	/
C/C(=N/NC(=O)c1ccc(Br)s1)c1ccncc1	i	3	15*	-1	-5	i	3
Cc1ccc(S(=O)(=O)N2CCC3(CC2)OCCN3S(=O)(=O)c2cccs2)cc1	i	-5	0	0	20	i	/
C#CCNC(=O)c1cc2c(Br)ccc(Br)c2nc1N	/	-4	/	/	/	/	/
O=C(N/N=C/c1ccc(O)cc1O)C(=O)N/N=C/c1ccc(O)cc1O	i	-1	-2	0	13	i	/
Cn1c(O)c(N=NC(=O)CNC(=O)c2ccccc2)c2ccccc21	i	1	0.0*	0	6	i	0
Cc1ccc(-c2nn3c(C)nnc3s2)cc1NC(=O)COc1ccc(Cl)cc1	i	-1	10.0*	0	17	i	-2
COc1ccc(NC(C)=O)cc1S(=O)(=O)Nc1ccc2c(c1)OCCO2	i	3	7.9*	-3	-3	i	-3
COc1ccc(CCNC(=O)CN2c3cccc4cccc(c34)S2(=O)=O)cc1	i	-9	13*	-1	1	/	5
CCOc1ccc(NC(=O)CN(C)C(=O)c2cc(S(=O)(=O)N3CCCCC3)ccc2C)cc1OCC	i	1	12*	-1	4	i	5
Nc1ccc(-c2nnnn2-c2ccc(N)cc2)cc1	i	-1	5.3*	-2	17	i	-3
CC1(NC(=O)c2cc(Cl)nc3ccccc23)CCS(=O)(=O)C1 (centres undefined)	i	-4	5	-2	-4	/	/
CC1CC(C)CN(CCOc2ccccc2-c2ccccc2)C1 (centres undefined)	i	-6	-5	-2	14	i	/
COCCOC(=O)c1c(C)oc2ccc(NS(=O)(=O)c3ccccc3)cc12	i	6	5.0*	0	15	i	-6
CC1CCN(CCOc2ccccc2-c2ccccc2)CC1	i	-4	0.0*	-1	5	i	-5
NNC(=O)c1ccc(N2CCc3ccccc32)c([N+](=O)[O-])c1	i	-9	1	-2	-7	i	/
CCOC(=O)c1cc(-c2csc(Nc3ccccc3Cl)n2)on1	i	2	-3	0	28	i	/
CC1CCN(C(=O)CCc2ccc(S(=O)(=O)NC(C)(C)C)cc2)CC1	i	-1	7.5*	0	-1	i	-2
COCCOC(=O)c1c(C)oc2ccc(NS(=O)(=O)c3ccc(C)cc3)cc12	i	7	-2	0	11	i	/
COc1ccc(OC)c(C(=O)CSc2nccc(-c3ccc(Br)cc3)n2)c1	i	-5	5.6*	3	-3	i	-3
CNc1nc(Oc2ccc(=O)n(C)n2)nc(N2CCOCC2)n1	i	2	11*	-2	-2	i	-2
Cc1cc(C)c(C#N)c(SCC(=O)Nc2ccc(S(=O)(=O)Nc3ncccn3)cc2)n1	i	0	-4	-3	3	i	/
CC(C)CCNC(=O)COC(=O)/C=C/c1ccc2ccccc2n1	i	-3	7.2*	3	5	i	-2
O=C(NCc1ccco1)c1cc2nc(-c3cccs3)cc(C(F)(F)F)n2n1	i	-4	7.8*	0	-6	i	5
SMILES	ANO1 activ	HTR2A ag	MIN6 prolif-1	MC4R ag barr	MC4R antag cAMP	TMEM16A inh	MIN6 prolif-2
CC(=O)Nc1ccc(S(=O)(=O)NCCC(=O)OCC(=O)NCc2ccccc2)cc1	i	0	0	-1	-4	/	/
Nc1ncnc(N2CCc3ccccc32)c1[N+](=O)[O-]	i	-3	20*	-3	11	i	9
COc1ccc(CCNC(=O)CNC(=O)c2ccc(Br)o2)cc1OC	i	2	13*	-3	2	i	2
O=C(Nc1ccc(Br)cc1)C1CC(O)CN1C(=O)OCc1ccccc1 (centres undefined)	i	-1	11*	-2	7	i	-5
Cc1cccc(C)c1NC(=O)CN1C(=O)S/C(=C\c2cccn2-c2cccc(C(=O)O)c2)C1=O	i	10	-1	-2	2	i	/
COc1ccc(/C=C/C(=O)Nc2cc(S(=O)(=O)N3CCOCC3)ccc2N2CCCC2)cc1OC	i	1	7.3*	-2	2	i	1
O=C(NCC1COCCO1)c1cc(COc2ccc(F)cc2F)on1 (centres undefined)	i	-9	4	2	4	i	/
Cc1ccc(NC(=O)C2CC(O)CN2C(=O)OCc2ccccc2)c(C)c1 (centres undefined)	i	9	0	2	3	i	/
CCCCc1n[nH]c2c1/C(=N/OCC)CC(C)(C)C2	i	0	9.1*	3	9	i	-6
Cc1ccc(C(c2sc3ncnn3c2O)N2CCC(C)CC2)cc1 (centres undefined)	i	-8	12*	-1	5	i	-2
COc1cccc(CNC2CCCc3ccccc32)c1OC (centres undefined)	i	6	9.1*	-1	12	i	-3
COc1cc(C)nc(NC(=O)NC(=O)c2ccc(C(F)(F)F)cc2)n1	i	2	3	-1	-2	i	/
COc1ccc(S(=O)(=O)N2CCC3(CC2)OCCN3S(=O)(=O)c2cccs2)cc1	i	-4	13*	-1	12	i	-2
CCN1CCCC1CNC(=O)Cn1cc(C)c(=O)[nH]c1=O (centres undefined)	/	4	/	1	-2	/	/
NC(=O)c1c(NC(=O)c2ccccc2F)sc2c1CCC2	/	-3	/	0	2	/	/
Cn1c(O)c(N=NC(=O)CNC(=O)c2ccccc2)c2cc(Br)ccc21	i	7	-1	0	-4	i	/
CCCC(=O)N1CCC1(C)C(=O)NS(=O)(=O)c1cc2c(cc1C)CCCS2(=O)=O (centres undefined)	/	2	/	-2	7	/	/
Cc1ccc(C(c2sc3ncnn3c2O)N2CCCCC2)cc1 (centres undefined)	i	0	-1	1	7	i	/
C[C@@H]1CN([C@@H](C)CO)C(=O)c2cc(Br)cnc2O[C@H]1CN(C)C(=O)Nc1ccccc1	/	-2	/	-1	2	/	/
